Reference: ChEMBL document CHEMBL2034832, “12-N-Methylated 5,6-dihydrobenzo[c]acridine derivatives: a new class of highly selective ligands for c-myc G-quadruplex DNA” (Eur J Med Chem, 2012)
Calls of active or inactive are those of the source. No cut-off for these calls is given here.

What was measured:
[1] = target: Nucleic Acid; assay: Binding affinity to c-myc quadruplex DNA Pu27 assessed as inhibition of c-myc amplification by PCR-stop assay; assay type: nucleic-acid assay
In short: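 Pu27 template with partly complementary primer, 10 μM each, […], 2.5 U Taq and ligand at 1, 5, 10 or 25 μM (one series 50 μM). Cycling: 94 °C 2 min, then 30 × (94 °C, 58 °C, 72 °C, 30 s each). Products run on 16% native PAGE, GelRed stain; IC50 for 50% loss of amplification.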

[2] = target: Nucleic Acid; assay: Binding affinity to immobilised c-myc quadruplex DNA G4 by SPR assay; assay type: nucleic-acid assay
In short: (§1)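 SPR: biotinylated DNA captured (~1000 RU) on GLH chip, blank reference cell. Running buffer 50 mM Tris-HCl pH 7.2, 100 mM KCl. Ligand at 0.3125–10 μM injected at 100 μL/min, 400 s association and 400 s dissociation, 25 °C; NaOH regeneration. KD by equilibrium analysis; mean ± SD of at least two runs.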

[3] = system: Nucleic Acid; assay: Binding affinity to c-myc quadruplex DNA Pu27 assessed as conformational change up to 10 uM by circular dichroism in the presence of 100 mM K+; assay type: nucleic-acid assay
In short: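 CD titration of 1 μM Pu27, annealed (95 °C 5 min, slow cool, 4 °C overnight) in 10 mM Tris-HCl pH 7.2, 100 mM KCl. Ligand added stepwise (0.5–10 eq.) at 25 °C, ≥10 min equilibration per addition. Spectra 230–430 nm, 1 cm cell, average of two scans, buffer baseline subtracted.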

[4] = system: Nucleic Acid; assay: Binding affinity to duplex DNA F10T assessed as change in melting temperature at 2 uM by FRET-melting assay; assay type: nucleic-acid assay
In short: (§2)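 FRET melting of 0.2 μM dual-labelled oligo (FPu18T, FAM/TAMRA c-myc G-quadruplex; or F10T, HEG-linked hairpin duplex) in 10 mM Tris-HCl pH 7.2, 0.2 mM KCl, with or without 2 μM ligand. Excitation 470 nm, emission 530 nm, read every 1 °C from 37–99 °C after 30 s hold. ΔTm = Tm(DNA+ligand) − Tm(DNA); mean ± SD of at least three runs.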

[5] = system: Nucleic Acid; assay: Binding affinity to immobilised duplex DNA up to 10 uM by SPR assay; assay type: nucleic-acid assay; in short: as §1
[6] = system: Nucleic Acid; assay: Binding affinity to c-myc quadruplex DNA FPu18T assessed as change in melting temperature at 2 uM by FRET-melting assay in the presence of excess of ds26 duplex DNA; assay type: nucleic-acid assay
In short: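 Competition FRET melting: 0.2 μM FPu18T with 2 μM ligand in 10 mM Tris-HCl pH 7.2, 0.2 mM KCl, plus varying amounts of unlabelled self-complementary ds26 duplex as competitor. Fluorescence at 470/530 nm recorded per 1 °C step over 37–99 °C.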

[7] = system: Nucleic Acid; assay: Binding affinity to c-myc quadruplex DNA FPu18T assessed as change in melting temperature at 2 uM by FRET-melting assay; assay type: nucleic-acid assay; in short: as §2
[8] = system: Nucleic Acid; assay: Binding affinity to c-myc quadruplex DNA Pu27 assessed as conformational change up to 10 uM by circular dichroism in the absence of 100 mM K+; assay type: nucleic-acid assay
In short: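 K+-free CD: 1 μM Pu27 in 10 mM Tris-HCl pH 7.2 with ligand at 0, 3, 5 or 10 μM, co-annealed (95 °C 5 min, slow cool, 4 °C overnight). Spectra recorded at 25 °C over 230–430 nm, 1 cm cell, two scans averaged, buffer baseline subtracted.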

[9] = system: CA46; assay: Down-regulation of c-myc gene expression in human CA46 cells at 0.5 to 5 uM after 4 days by RT-PCR analysis; assay type: functional, cell-based
In short: (§3)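 Cells given ligand at 0.5, 1, 2.5 or 5 μM for 4 days. Total RNA (TRIpure) 2 μg reverse-transcribed with oligo dT18/M-MLV (42 °C 1 h). c-myc and β-actin amplified by PCR, run on 1% agarose; c-myc normalized to β-actin.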

[10] = system: CA46; assay: Growth inhibition of c-myc NHE III1-deficient human CA46 cell line at 2.5 to 10 uM after 4 days by cell counting; assay type: functional, cell-based
In short: (§4)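 Cells seeded at 1.0×10^5 per well and exposed to ligand (2.5, 5 or 10 μM) or 0.1% DMSO for 4 days. Cell counts and viability taken daily; three repeats per point.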

[11] = system: Ramos; assay: Growth inhibition of human Ramos cell line expressing c-myc NHE III1 after 4 days by cell counting; assay type: functional, cell-based; in short: as §4
[12] = system: Ramos; assay: Down-regulation of c-myc gene expression in human Ramos cells after 4 days by RT-PCR analysis; assay type: functional, cell-based; in short: as §3

| Structure (SMILES) | IC50 [1] | Kd [2] | Activity [3] | ΔTm [4] | Activity [5] | Activity [6] | ΔTm [7] | Activity [8] | Activity [9] | growth inhibition (GI) [10] | growth inhibition (GI) [11] | Activity [12] |
| --- | --- | --- | --- | --- | --- | --- | --- | --- | --- | --- | --- | --- |
| CCN(CC)CCCOc1c(OC)ccc2nc3c(cc12)CCc1cc(OC)c(OC)cc1-3 | > 50000 nM | 4400 nM | Active | 0.4 °C | inactive | Active | 11.2 °C | Active | – | – | – | – |
| COc1ccc2c(cc3c([n+]2C)-c2cc4c(cc2CC3)OCO4)c1OCCCNC1CCCCC1 | 14000 nM | 1200 nM | Active | 0.9 °C | inactive | Active | 11.6 °C | Active | – | – | – | – |
| COc1cc2c(cc1OC)-c1c(cc3c(OCCCN4CCCC4)c(OC)ccc3[n+]1C)CC2 | 4700 nM | 600 nM | Active | 1.4 °C | inactive | Active | 25.4 °C | Active | – | – | – | – |
| COc1cc2c(cc1OC)-c1nc3ccc(OC)c(OCCCN4CCCCC4)c3cc1CC2 | > 50000 nM | 2800 nM | Active | 1 °C | inactive | Active | 11 °C | Active | – | – | – | – |
| CCN(CC)CCCOc1c(OC)ccc2nc3c(cc12)CCc1cc2c(cc1-3)OCO2 | > 50000 nM | 3000 nM | Active | 1 °C | inactive | Active | 6.2 °C | Active | – | – | – | – |
| COc1ccc2nc3c(cc2c1OCCN1CCCC1)CCc1cc2c(cc1-3)OCO2 | > 50000 nM | 1400 nM | Active | 1 °C | inactive | Active | 5.3 °C | Active | – | – | – | – |
| COc1ccc2c(cc3c([n+]2C)-c2cc4c(cc2CC3)OCO4)c1OCCCN1CCN(C)CC1 | 9500 nM | 800 nM | Active | 0.5 °C | inactive | Active | 19 °C | Active | – | – | – | – |
| COc1ccc2c(cc3c([n+]2C)-c2cc4c(cc2CC3)OCO4)c1OCCCN1CCCCC1 | 5400 nM | 600 nM | Active | 0.5 °C | inactive | Active | 21.4 °C | Active | – | – | – | – |
| COc1cc2c(cc1OC)-c1c(cc3c(OCCCN4CCCCC4)c(OC)ccc3[n+]1C)CC2 | 5000 nM | 600 nM | Active | 0.8 °C | inactive | Active | 23.2 °C | Active | inactive | inactive | Dose-dependent effect | Dose-dependent effect |
| CCN(CC)CCCOc1c(OC)ccc2c1cc1c([n+]2C)-c2cc3c(cc2CC1)OCO3 | 7500 nM | 600 nM | Active | 1.2 °C | inactive | Active | 21.8 °C | Active | – | – | – | – |
| COc1ccc2c(cc3c([n+]2C)-c2cc4c(cc2CC3)OCO4)c1OCCCN1CCCC1 | 5300 nM | 400 nM | Active | 1.1 °C | inactive | Active | 22.2 °C | Active | – | – | – | – |
| CCN(CC)CCOc1c(OC)ccc2nc3c(cc12)CCc1cc2c(cc1-3)OCO2 | > 50000 nM | 2600 nM | Active | 1.6 °C | inactive | Active | 6.3 °C | Active | – | – | – | – |
